How the values were obtained:
[1] = Cytotoxicity against human Huh7.5 cells assessed as reduction in cell viability after 3 days by MTT assay; assay type: cell-based; conditions: time 3 day
In short: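 Huh7.5 cells were mock-infected and then treated with increasing concentrations of compound (3-fold serial dilutions), in parallel with the antiviral plates. Viability was measured by MTT assay and CC50 was derived. Run in triplicate.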

[2] = Selectivity index, ratio of CC50 for human Huh7.5 cells to EC50 for HCV genotype 2a JFH-1 infected in human Huh7.5 cells; assay type: toxicity, cell-based; conditions: read-out: Ratio CC50/EC50
In short: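 This is the CC50/EC50 ratio. CC50 came from MTT viability of mock-infected Huh7.5 cells. EC50 came from Renilla luciferase in Huh7.5 cells infected with JFH1-Luc (MOI 0.004) and read 3 days post-infection, with 3-fold serial compound dilutions. Both were run in parallel, in triplicate.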

[3] = Antiviral activity against recombinant HCV genotype 2a JFH-1 infected in human Huh7.5 cells after 3 days by renilla luciferase reporter gene assay; assay type: functional, cell-based, Hepatitis C virus subtype 2a; conditions: Hepatitis C virus, JFH-1, Huh7.5, 72 h
In short: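 Huh7.5 cells in DMEM with 10% FBS were infected with JFH1-Luc reporter virus at MOI 0.004 for 5 h at 37 °C while exposed to 3-fold serial dilutions of compound. On day 3 post-infection, the cells were lysed and Renilla luciferase activity was read. EC50 was calculated from the signal. Run in triplicate.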

[4] = molecular target: Peptidyl-prolyl cis-trans isomerase A (Homo sapiens, UniProt P62937); assay: Binding affinity to Cyclophilin A (unknown origin) by surface plasmon resonance analysis
In short: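 SPR was used. CypA was immobilized by EDC/NHS activation, diluted in 10 mM sodium acetate pH 6.0, then quenched with 1 M ethanolamine pH 8.5. A protein-free reference channel was used. Running buffer was PBS with 5% DMSO at 30 µL/min, with 3 min association and 4 min dissociation. Regeneration used 50 mM NaOH. KD came from kinetic fitting.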

Chain of Peptidyl-prolyl cis-trans isomerase A (P62937 whole entry): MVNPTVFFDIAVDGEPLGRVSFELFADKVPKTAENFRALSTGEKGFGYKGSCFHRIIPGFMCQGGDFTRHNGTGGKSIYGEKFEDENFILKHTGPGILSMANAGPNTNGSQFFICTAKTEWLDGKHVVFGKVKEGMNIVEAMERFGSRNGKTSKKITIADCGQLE

`COc1cc(C(C(=O)NC2CCCCC2)N(C(=O)Cc2c[nH]c3ccccc23)c2ccc(C(C)C)cc2)cc(OC)c1OC` (centres undefined) gave a CC50 at 72 h [1] of over 100 µM, a selectivity ratio [2] of over 19.2 and an EC50 [3] of 5.2 µM.
Work on `COc1ccc(N(C(=O)Cc2c[nH]c3ccccc23)C(C(=O)NC2CCCCC2)c2cc(OC)c(OC)c(OC)c2)cc1` (centres undefined) yielded a CC50 at 72 h [1] of 44.8 µM, a selectivity ratio [2] of 9 and an EC50 [3] of 5 µM.
Work on `COc1cc(C(C(=O)NC2CCCCC2)N(C(=O)c2cc3ccccc3[nH]2)c2ccc(C(C)C)cc2)cc(OC)c1OC` (centres undefined) yielded a CC50 at 72 h [1] of 19.4 µM, a selectivity ratio [2] of 9.7 and an EC50 [3] of 2 µM.
For `COc1ccc(C(C(=O)NC2CCCCC2)N(C(=O)Cc2c[nH]c3ccccc23)C2CCCCC2)cc1OC` (centres undefined), the CC50 at 72 h [1] was 14.6 µM and the EC50 [3] was over 14.6 µM.
In the case of `COc1ccc(C(C(=O)NC2CCCCC2)N(C(=O)Cc2c[nH]c3ccccc23)c2ccc(C(C)C)cc2)c(OC)c1OC` (centres undefined), the CC50 at 72 h [1] is reported as 5.9 µM and the EC50 [3] is reported as over 5.9 µM.
Work on `COc1cc(C(C(=O)NC(C)(C)C)N(C(=O)Cc2c[nH]c3ccccc23)c2ccc(C(C)C)cc2)cc(OC)c1OC` (centres undefined) yielded a CC50 at 72 h [1] of 13.9 µM, a selectivity ratio [2] of 2.3 and an EC50 [3] of 6.3 µM.
Work on `COc1ccc(C(C(=O)NC2CCCCC2)N(C(=O)Cc2c[nH]c3ccccc23)c2ccc(C(C)C)cc2)cc1OC` (centres undefined) yielded a CC50 at 72 h [1] of 6.9 µM, a selectivity ratio [2] of 3.5 and an EC50 [3] of 2 µM.
`COc1ccc(Cn2cc(CC(=O)N(c3ccccc3)C(C(=O)NC3CCCCC3)c3ccccc3)c3ccccc32)cc1` (centres undefined) gave a CC50 at 72 h [1] of 24.4 µM and an EC50 [3] of over 24.4 µM.
`COc1ccc(N(C(=O)Cc2c[nH]c3ccccc23)C(C(=O)NC2CCCCC2)c2cc(OC)c(OC)c(OC)c2)cc1OC` (centres undefined) showed a CC50 at 72 h [1] of 56.7 µM, a selectivity ratio [2] of 5.5 and an EC50 [3] of 10.2 µM.
For `COc1ccc(C(C(=O)NC2CCCCC2)N(C(=O)Cc2c[nH]c3ccccc23)c2ccccc2)c(OC)c1OC` (centres undefined), the CC50 at 72 h [1] was 18.8 µM and the EC50 [3] was over 18.8 µM.
`COc1cc(C(C(=O)NC2CCCCC2)N(C(=O)Cc2c[nH]c3ccccc23)c2cccc3ccccc23)cc(OC)c1OC` (centres undefined) gave a CC50 at 72 h [1] of 33.2 µM, a selectivity ratio [2] of 3.4 and an EC50 [3] of 9.4 µM.
For `COc1ccc(CCN(C(=O)Cc2c[nH]c3ccccc23)C(C(=O)NC2CCCCC2)c2cc(OC)c(OC)c(OC)c2)cc1OC` (centres undefined), the Kd [4] was 3.66 µM, the CC50 at 72 h [1] was over 100 µM and the selectivity ratio [2] was over 18.9. The EC50 [3] was 5.3 µM.
Work on `COc1cc(C(C(=O)NC(C)(C)C)N(C(=O)c2cc3ccccc3[nH]2)c2ccc(C(C)C)cc2)cc(OC)c1OC` (centres undefined) yielded a CC50 at 72 h [1] of 36.7 µM, a selectivity ratio [2] of 6.2 and an EC50 [3] of 5.9 µM.
For `COc1ccc(N(C(=O)Cc2c[nH]c3ccccc23)C(C(=O)NC2CCCCC2)c2ccc(OC)c(OC)c2)cc1` (centres undefined), the CC50 at 72 h [1] was 32.7 µM, the selectivity ratio [2] was 8.6 and the EC50 [3] was 3.8 µM.
With `COc1ccc(C(C(=O)NC2CCCCC2)N(CC(OC)OC)C(=O)Cc2c[nH]c3ccccc23)cc1OC` (centres undefined) the CC50 at 72 h [1] was 54.5 µM and the EC50 [3] was over 54.5 µM.
For `COc1ccc(C(C(=O)NC2CCCCC2)N(C(=O)Cc2c[nH]c3ccccc23)c2ccc(Br)cc2)c(OC)c1OC` (centres undefined), the CC50 at 72 h [1] was 7.2 µM and the EC50 [3] was over 7.2 µM.
`COc1ccc(C(C(=O)NC2CCCCC2)N(C(=O)Cc2c[nH]c3ccccc23)c2ccc(OC)c(OC)c2)cc1OC` (centres undefined) gave a CC50 at 72 h [1] of 55.3 µM, a selectivity ratio [2] of 10.5 and an EC50 [3] of 5.3 µM.
For `NC(=O)c1ncn([C@@H]2O[C@H](CO)[C@@H](O)[C@H]2O)n1` [RIBAVIRIN], the CC50 at 72 h [1] was 16.3 µM, the selectivity ratio [2] was over 6.1 and the EC50 [3] was over 100 µM.
